Measurements from ChEMBL document CHEMBL1629474, “Massive screening yields novel and selective Trypanosoma cruzi triosephosphate isomerase dimer-interface-irreversible inhibitors with anti-trypanosomal activity” (Eur J Med Chem, 2010).
Calls of active or inactive are those of the source. How the calls were made is not given here.

Columns and labels:
[1] = biological target: Triosephosphate isomerase, glycosomal (Trypanosoma cruzi) (UniProt P52270); experiment: Inhibition of Trypanosoma cruzi triosephosphate isomerase at 100 uM after 2 hrs
Summary of the method: (§1)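 Recombinant E. coli-expressed enzyme, dialyzed into 100 mM triethanolamine/10 mM EDTA pH 7.4, was incubated with compound (DMSO stock) in 100 mM triethanolamine, 10 mM EDTA, pH 7.4, 10% DMSO at 36 °C for 2 h. An aliquot was then assayed for activity (glyceraldehyde 3-phosphate to dihydroxyacetone phosphate, α-glycerol phosphate dehydrogenase-coupled) with 5 ng enzyme. Irreversible inhibition was scored as loss of activity; means of two experiments.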

[2] = biological target: Triosephosphate isomerase, glycosomal (Trypanosoma cruzi) (UniProt P52270); experiment: Inhibition of Trypanosoma cruzi triosephosphate isomerase at 400 uM after 2 hrs; summary of the method: as §1
Trypanosoma cruzi = experiment: Antiparasitic activity against Trypanosoma cruzi T2 epimastigotes assessed as growth inhibition at 25 uM after 5 days; assay type: functional
Summary of the method: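 Late-log epimastigotes were grown axenically at 28 °C in BHI-tryptose with 5% fetal calf serum and seeded at 2×10^6/mL in medium containing compound (DMSO stock; final DMSO ≤1%, 1% DMSO control). Growth was read as A590 at day 0 and day 5. Inhibition = {1 − [(Ap − A0p)/(Ac − A0c)]} × 100. Means of two experiments.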

[3] = Selectivity for Trypanosoma cruzi triosephosphate isomerase over human triosephosphate isomerase

Triosephosphate isomerase, glycosomal (Trypanosoma cruzi), sequence (P52270 whole entry): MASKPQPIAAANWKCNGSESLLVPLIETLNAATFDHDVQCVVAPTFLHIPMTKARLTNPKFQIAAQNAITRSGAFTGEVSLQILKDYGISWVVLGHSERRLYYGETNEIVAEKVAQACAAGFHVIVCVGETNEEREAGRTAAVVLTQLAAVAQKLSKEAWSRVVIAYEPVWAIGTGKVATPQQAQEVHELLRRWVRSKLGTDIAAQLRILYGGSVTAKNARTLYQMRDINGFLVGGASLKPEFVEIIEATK

| Compound | inhibition [1] [%] | inhibition [2] [%] | Activity (Trypanosoma cruzi) | Ratio [3] |
| --- | --- | --- | --- | --- |
| [O-][n+]1onc2ccc(/C=C/c3cccs3)cc21 | 27 | 73 | Active | > 4 |
| CCCCCCN1C(=O)C(=Cc2ccc([N+](=O)[O-])cc2)C(=O)N(CCCCCC)S1(=O)=O | 26 | 98 | Active | > 4 |
| O=C1C(=Cc2ccc([N+](=O)[O-])s2)C(=O)N(Cc2ccccc2)S(=O)(=O)N1Cc1ccccc1 | 84 | 77 | Active | > 4 |
| O=[N+]([O-])c1ccc(/C=C/C=N/NC(=S)Nc2ccccc2)o1 | 75 | 100 | Active | > 4 |
| O=C1C(=Cc2ccc([N+](=O)[O-])cc2)C(=O)N(Cc2ccccc2)S(=O)(=O)N1Cc1ccccc1 | 28 | 74 | Active | > 4 |
| O=[N+]([O-])c1ccc(C=Cc2ccc3no[n+]([O-])c3c2)s1 | 82 | 71 | Active | > 4 |
| [O-][n+]1onc2ccc(/C=N/N=C/c3cc(Br)ccc3O)cc21 | 0 | 100 | Active | > 4 |
| O=C(N/N=C/c1ccc([N+](=O)[O-])o1)Nc1cccc2ccccc12 | 20 | 82 | Active | > 4 |
| Cc1c(CNc2ccc3ccccc3c2)no[n+]1[O-] | 0 | 92 | Active | > 4 |
| O=C1C(=Cc2ccc([N+](=O)[O-])cc2)C(=O)N(CCc2ccccc2)S(=O)(=O)N1CCc1ccccc1 | 58 | 85 | Active | > 4 |
| O=[N+]([O-])c1ccc(/C=N/NC(=S)Nc2ccccc2)s1 | 25 | 100 | Active | > 4 |
| O=C1C(=Cc2ccc([N+](=O)[O-])s2)C(=O)N(CCc2ccccc2)S(=O)(=O)N1CCc1ccccc1 | 68 | 82 | Active | > 4 |
| C=CCNC(=S)N/N=C\c1ccccc1OCc1ccc2no[n+]([O-])c2c1 | 45 | 75 | Active | > 4 |
| CCOC(=O)c1nc(-c2cc(C(C)(C)C)c(O)c(C(C)(C)C)c2)ns1 | 65 | 87 | Active | > 4 |
| [O-][n+]1onc2ccc(/C=C/c3ccc4c(c3)OCO4)cc21 | 21 | 70 | Active | > 4 |
| Nc1ccc(-c2ccccc2)cc1[N+](=O)[O-] | 47 | 93 | – | > 4 |
| O=S(=O)(c1ccccc1)c1no[n+]([O-])c1S(=O)(=O)c1ccccc1 | 35 | 93 | Active | > 4 |
| O=C(N/N=C/C=C/c1ccc([N+](=O)[O-])o1)Nc1ccc2ccccc2c1 | 47 | 100 | Active | > 4 |
| [O-][n+]1onc2ccc(/C=C/Sc3ccc(F)cc3)cc21 | 47 | 88 | Active | > 4 |
| C/C(=C\c1ccc(Br)cc1)[N+](=O)[O-] | 0 | 95 | Active | > 4 |

| Compound | inhibition [1] [%] | inhibition [2] [%] | Activity (Trypanosoma cruzi) | Ratio [3] |
| --- | --- | --- | --- | --- |
| NC(=S)N/N=C/c1ccc([N+](=O)[O-])o1 | 57 | 85 | Active | > 4 |
| CCCCNC(=O)N/N=C/c1ccc([N+](=O)[O-])o1 | 17 | 0 | Active | > 4 |
| [O-][n+]1onc2ccc(/C=C/c3ccc4nonc4c3)cc21 | 13 | 80 | Active | > 4 |
| NC(=O)N/N=C/c1ccc(OCc2ccc3no[n+]([O-])c3c2)cc1 | 36 | 82 | Active | > 4 |
| COc1ccc(CCNC(=O)N/N=C/c2ccc([N+](=O)[O-])o2)cc1OC | 76 | 100 | Active | > 4 |
| CCOC(=O)/C=C/c1ccc([N+](=O)[O-])o1 | – | 3 | Active | > 4 |
| O=C(/C=C/c1ccc([N+](=O)[O-])o1)NC12CC3CC(CC(C3)C1)C2 | – | 16 | Active | > 4 |
| O=Cc1c(-c2ccccc2)no[n+]1[O-] | – | 53 | Active | > 4 |
| O=[N+]([O-])c1ccccc1/C=N/N1CCOCC1 | – | 28 | Active | > 4 |
| CC1[N+]([O-])=c2ccc(Cc3ccccc3)cc2=[N+]1[O-] (configuration not stated) | – | 25 | Active | > 4 |
| N#Cc1c2ccccc2[n+]([O-])n1-c1ccc2ccccc2c1 | – | 19 | Active | > 4 |
| O=C(N/N=C/c1ccc([N+](=O)[O-])o1)Nc1ccc2ccccc2c1 | 32 | 100 | Active | > 4 |
| CC(=N\c1ccc(C)cc1)/C(C)=N/c1ccc(C)cc1 | – | 23 | Active | > 4 |
| [O-][n+]1onc2ccc(/C=C/[S+]([O-])c3ccccc3)cc21 (configuration not stated) | – | 28 | Active | > 4 |
| [O-][n+]1onc(-c2ccccc2)c1CN1CCN(c2ccccc2)CC1 | – | 27 | Active | > 4 |
| N#Cc1ccc(C=Cc2ccc3no[n+]([O-])c3c2)cc1 | – | 0 | Active | > 4 |
| CCN(CC)CCCNS(=O)(=O)NCCCN(CC)CC | – | 0 | Active | > 4 |
| COCCNC(=O)N/N=C/c1ccc2no[n+]([O-])c2c1 | – | 3 | Active | > 4 |
| O=[N+]([O-])c1ccccc1C=Cc1ccc2no[n+]([O-])c2c1 | – | 11 | Active | > 4 |
| C=CCNC(=S)N/N=C/c1ccc2no[n+]([O-])c2c1 | – | 14 | Active | > 4 |

| Compound | inhibition [1] [%] | inhibition [2] [%] | Activity (Trypanosoma cruzi) | Ratio [3] |
| --- | --- | --- | --- | --- |
| CCCCNC(=O)N/N=C/c1ccc2no[n+]([O-])c2c1 | – | 38 | Active | > 4 |
| Cc1ccc2c(c1)=[N+]([O-])C(C)[N+]=2[O-] (configuration not stated) | – | 18 | Active | > 4 |
| [O-][n+]1onc2ccc(/C=N/O)cc21 | – | 27 | Active | > 4 |
| CNC(=S)N/N=C/C=C/c1ccc([N+](=O)[O-])o1 | – | 9 | Active | > 4 |
| [O-][n+]1onc(-c2ccccc2)c1CNc1ccc(Br)cc1 | – | 48 | Active | > 4 |
| [O-][n+]1onc2ccc(/C=N/N=C/c3ccccc3O)cc21 | – | 24 | Active | > 4 |
| O=C(/C=C/c1ccc([N+](=O)[O-])o1)NCCCl | – | 13 | Active | > 4 |
| [O-][N+]1=c2ccccc2=[N+]([O-])C12CCCC2 | – | 12 | Active | > 4 |
| COC(=O)/C=C/c1ccc2no[n+]([O-])c2c1 | – | 8 | Active | > 4 |
| O=S(=O)(NCCc1ccccc1)NCCc1ccccc1 | – | 0 | Active | > 4 |
| [O-][n+]1onc(-c2ccccc2)c1CCl | – | 65 | Active | > 4 |
| CCCN(CCOCCn1nc(OCc2ccccc2)c2cc([N+](=O)[O-])ccc21)CCC(C)C1CC=C(C)CC1 (configuration not stated) | – | 0 | Active | > 4 |
| [O-][n+]1onc2ccc(/C=C\c3ccccc3)cc21 | – | 0 | Active | > 4 |
| O=Cc1ccc2no[n+]([O-])c2c1 | – | 14 | Active | > 4 |
| C=CCNC(=S)N/N=C/c1ccco1 | – | 12 | Active | > 4 |
| CCCN(CCCCCn1nc(OCc2ccccc2)c2cc([N+](=O)[O-])ccc21)CCC(C)C1CC=C(C)CC1 (configuration not stated) | – | 11 | Active | > 4 |
| Cc1nnc[n+]([O-])c1/C=C/c1ccc([N+](=O)[O-])s1 | – | 28 | Active | > 4 |
| [O-][n+]1onc2ccc(/C=C\c3ccc(Cl)cc3)cc21 | – | 5 | Active | > 4 |
| CN(C/C=C/c1ccccc1)Cc1ccc2no[n+]([O-])c2c1 | – | 7 | Active | > 4 |
